Assay results reported in ChEMBL document CHEMBL4680370, “Discovery of Novel Small-Molecule FAK Activators Promoting Mucosal Healing” (ACS Med Chem Lett, 2021).
Where “and” joins values, the source holds several entries; their conditions need not be identical. Equal entries are not always repeated. Calls of active or inactive are those of the source. The calls are words filed in the database; no cut-off is given here.

How the values were obtained:
[1] = molecular target: Focal adhesion kinase 1 (Homo sapiens) (UniProt Q05397); assay: Activation of FAK in human Caco-2 cells assessed as fold increase in FAK Tyr397 phosphorylation at 10 nM incubated for 1 hr by Western blot analysis relative to control; format: cell-based; details: filed as activator
Chain of Focal adhesion kinase 1 (Homo sapiens) (Q05397 2-1052 limits assumed): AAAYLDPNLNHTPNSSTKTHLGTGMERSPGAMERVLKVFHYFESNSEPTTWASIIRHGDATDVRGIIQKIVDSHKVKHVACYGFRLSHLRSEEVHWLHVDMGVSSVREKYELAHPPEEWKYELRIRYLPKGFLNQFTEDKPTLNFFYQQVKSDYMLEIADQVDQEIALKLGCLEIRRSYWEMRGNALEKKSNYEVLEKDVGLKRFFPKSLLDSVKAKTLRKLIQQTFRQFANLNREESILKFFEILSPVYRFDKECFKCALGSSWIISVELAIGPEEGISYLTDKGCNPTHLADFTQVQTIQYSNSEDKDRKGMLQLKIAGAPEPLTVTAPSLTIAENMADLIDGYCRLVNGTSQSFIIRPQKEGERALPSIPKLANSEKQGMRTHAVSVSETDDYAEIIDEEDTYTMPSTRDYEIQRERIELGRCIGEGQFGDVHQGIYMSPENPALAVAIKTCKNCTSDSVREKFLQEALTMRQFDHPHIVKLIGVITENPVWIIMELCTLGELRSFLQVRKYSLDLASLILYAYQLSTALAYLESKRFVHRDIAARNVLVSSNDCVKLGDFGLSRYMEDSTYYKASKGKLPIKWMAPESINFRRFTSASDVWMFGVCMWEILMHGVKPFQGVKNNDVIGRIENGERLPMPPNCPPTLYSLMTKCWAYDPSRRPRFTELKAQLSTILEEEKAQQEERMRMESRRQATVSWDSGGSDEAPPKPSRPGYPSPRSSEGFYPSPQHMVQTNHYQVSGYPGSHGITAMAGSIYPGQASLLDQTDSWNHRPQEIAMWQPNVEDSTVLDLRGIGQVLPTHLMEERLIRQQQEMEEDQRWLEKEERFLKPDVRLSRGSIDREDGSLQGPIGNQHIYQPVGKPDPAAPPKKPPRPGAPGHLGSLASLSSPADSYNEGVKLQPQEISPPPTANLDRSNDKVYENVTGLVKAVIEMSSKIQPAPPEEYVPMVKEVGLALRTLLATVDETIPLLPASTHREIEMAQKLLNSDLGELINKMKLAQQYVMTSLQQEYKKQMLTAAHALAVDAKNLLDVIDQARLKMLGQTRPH
Summary of the method: (§1)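 Caco-2 cells were exposed to compound at 10 nM, with DMSO vehicle as control. At least eight separate experiments were run and the data pooled, reported as mean ± standard error.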

Caco-2 = assay: Induction of wound closure in human Caco-2 cells at 10 nM in presence of hydroxyurea measured upto 24 hrs by inverted light microscopy based wound healing assay; format: functional, cell-based; details: time hrs <=24
[2] = molecular target: Focal adhesion kinase 1 (Homo sapiens) (UniProt Q05397); assay: Activation of FAK in human Caco-2 cells assessed as increase in FAK Tyr397 phosphorylation incubated for 1 hr by Western blot analysis; format: cell-based; details: filed as activator, dose 10-1000 nM
[3] = molecular target: Focal adhesion kinase 1 (Homo sapiens) (UniProt Q05397); assay: Activation of FAK in human Caco-2 cells assessed as increase in FAK Tyr397 phosphorylation at 10 nM incubated for 1 hr by Western blot analysis; format: cell-based; details: filed as activator; summary of the method: as §1
[4] = Toxicity in C57BL/6 mouse assessed as body weight at 900 ug/kg, ip administered for every 6 hrs for 3 days and measured on day 4 (reference value: 9.16 +/- 0.62 %); format: organism-based; details: in vivo, 0.9 mg/kg, dose 900 µg/kg
[5] = Tmax in C57BL/6 mouse at 900 ug/kg, ip measured upto 12 hrs by LC-MS/MS analysis; format: ADME, organism-based; details: in vivo, 0.9 mg/kg, dose 900 µg/kg
Summary of the method: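 Single intraperitoneal dose of 900 μg/kg in C57BL/6 mice. Compound was first dissolved in DMSO, then diluted in 100 μL normal saline (final DMSO 2.5% in the injected solution). Plasma concentration was followed over time after dosing.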

Mus musculus = assay: Antiinflammatory activity against ischemic jejunal ulcer C57BL/6J mouse model assessed as ulcer area at 900 ug/kg, ip administered for every 6 hrs for 3 days and measured on day 4 by imaging analysis (reference value: 3.26 +/- 0.47 mm2); details: dose 900 µg/kg; time 4 day

| fold change (FC) [1] | Activity [2] | Activity [3] | SMILES | Activity (Caco-2) | further results |
| --- | --- | --- | --- | --- | --- |
| 1 | – | – | O=C(Nc1cc(C(F)(F)F)ccc1N1CCS(=O)(=O)CC1)N1CCCC1c1ccncc1 (centres undefined) | – | – |
| 1.1 | – | – | O=C(Nc1ccccc1N1CCOCC1)N1CCCC1c1ccncc1 (centres undefined) | – | – |
| 1 | – | – | CC1CN(c2ccc(C(F)(F)F)cc2NC(=O)N2CCCC2c2ccncc2)CC(C)O1 (centres undefined) | – | – |
| 1.4 | Dose-dependent effect | Active | O=C(Nc1cc(C(F)(F)F)ccc1N1CCOCC1)N1CCCC1c1ccccc1 (centres undefined) | Active | – |
| 0.9 | – | – | CN1CCN(c2ccc(C(F)(F)F)cc2NC(=O)N2CCCC2c2ccncc2)CC1 (centres undefined) | – | – |
| 1.1 | – | – | O=C(Nc1cc(C(F)(F)F)ccc1N1CCOCC1)N1CCCC1c1ccc(O)cc1 (centres undefined) | – | – |
| 1.4 | Dose-dependent effect | Active | COc1ccc(C(CNC(=O)Nc2cc(C(F)(F)F)ccc2N2CCOCC2)N(C)C)cc1 (centres undefined) | Active | – |
| 1 | – | – | CN(C)C(CNC(=O)Nc1cc(C(F)(F)F)ccc1N1CCOCC1)c1ccccc1 (centres undefined) | – | – |
| – | Dose-dependent effect | Active | O=C(Nc1cc(C(F)(F)F)ccc1N1CCOCC1)N1CCCC1C1CCCCC1 (centres undefined) | Active | – |
| 1.5 and 1 | Dose-dependent effect | Active | O=C(Nc1cc(C(F)(F)F)ccc1N1CCOCC1)N1CCCC1c1ccncc1 (centres undefined) | Active | Activity [4]: 6.33%; Tmax [5]: 1 h; Activity (Mus musculus): 1.57 mm2 |
